ChEMBL document CHEMBL4414574, “Structure-Based Discovery and Development of a Series of Potent and Selective Bromodomain and Extra-Terminal Protein Inhibitors” (J Med Chem, 2019)
Active and inactive are the calls of the source. The calls are words filed in the database; no cut-off is given here.

Legend:
[1] = Tmax in ICR mouse at 10 mg/kg, po administered via gavage measured after 0.25 to 24 hrs by UPLC/MS analysis; format: ADME, organism-based; settings: in vivo
Method in brief: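 Male ICR mice dosed orally (3, 10 or 100 mg/kg, per line) in 1% DMSO/0.5% HPMC vehicle; plasma drug levels measured.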

[2] = target: Cytochrome P450 2C19 (Homo sapiens, UniProt P33261); experiment: Time-dependent inhibition of CYP2C19 in human liver microsomes at 10 uM using mephenytoin as substrate preincubated up to 30 mins followed by NADPH generating system addition and measured after 10 mins; format: ADME
Method in brief: (§1)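 Human liver microsomes 0.2 mg/mL, 100 mM phosphate pH 7.4, 10 μM test compound, preincubated 0, 5, 10 and 30 min at 37 °C; then NADPH plus probe cocktail (5 μM midazolam, 50 μM testosterone, 5 μM dextromethorphan, 10 μM diclofenac, 50 μM phenacetin, 50 μM S-(+)-mephenytoin) added; 10 min reaction; kobs in units of 10^-4/min.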

[3] = target: T1, Cytochrome P450 1A2 (Homo sapiens, UniProt P05177); experiment: Time-dependent inhibition of CYP1A2 in human liver microsomes at 10 uM using phenacetin as substrate preincubated up to 30 mins followed by NADPH generating system addition and measured after 10 mins; format: ADME; method in brief: as §1
T1 sequence (P05177 whole entry): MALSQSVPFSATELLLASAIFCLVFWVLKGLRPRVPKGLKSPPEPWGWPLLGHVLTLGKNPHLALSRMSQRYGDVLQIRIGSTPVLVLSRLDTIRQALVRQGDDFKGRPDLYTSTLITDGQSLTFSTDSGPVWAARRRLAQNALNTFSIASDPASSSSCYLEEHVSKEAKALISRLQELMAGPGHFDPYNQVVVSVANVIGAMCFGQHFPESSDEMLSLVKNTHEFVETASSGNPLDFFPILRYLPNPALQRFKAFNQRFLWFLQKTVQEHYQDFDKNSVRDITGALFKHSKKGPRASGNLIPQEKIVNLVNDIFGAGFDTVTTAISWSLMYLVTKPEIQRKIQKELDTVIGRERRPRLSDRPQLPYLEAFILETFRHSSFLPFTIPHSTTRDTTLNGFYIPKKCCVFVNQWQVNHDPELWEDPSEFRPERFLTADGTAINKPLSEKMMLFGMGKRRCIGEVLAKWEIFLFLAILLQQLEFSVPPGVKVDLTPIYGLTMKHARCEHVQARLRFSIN

[4] = target: Cytochrome P450 2C9 (Homo sapiens, UniProt P11712); experiment: Time-dependent inhibition of CYP2C9 in human liver microsomes at 10 uM using diclofenac as substrate preincubated up to 30 mins followed by NADPH generating system addition and measured after 10 mins; format: ADME; method in brief: as §1
[5] = target: Cytochrome P450 2D6 (Homo sapiens, UniProt P10635); experiment: Time-dependent inhibition of CYP2D6 in human liver microsomes at 10 uM using dextromethorphan as substrate preincubated up to 30 mins followed by NADPH generating system addition and measured after 10 mins; format: ADME; method in brief: as §1
[6] = target: Cytochrome P450 3A4 (Homo sapiens, UniProt P08684); experiment: Time-dependent inhibition of CYP3A4 in human liver microsomes at 10 uM using midazolam or testosterone as substrate preincubated up to 30 mins followed by NADPH generating system addition and measured after 10 mins; format: ADME; method in brief: as §1
[7] = target: T2, Bromodomain-containing protein 4 (Homo sapiens, UniProt O60885); experiment: Displacement of 5-FITC labelled (+)-JQ1 from His6-tagged human BRD4 bromodomain 1 expressed in Escherichia coli BL21(DE3) )-codon plus-RIL cells incubated for 4 hrs in dark condition by fluorescence anisotropy binding assay
[8] = tested on: MM1.S; experiment: Antiproliferative activity against human MM1S cells after 72 hrs by CCK8 or SRB assay; format: functional, cell-based
Method in brief: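 IC50 against MM.1S cell proliferation was taken as the mean of three independent experiments, each run in triplicate, reported with SEM.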

[9] = Cmax in ICR mouse at 10 mg/kg, po administered via gavage measured after 0.25 to 24 hrs by UPLC/MS analysis; format: ADME, organism-based; parameters: dose 10 mg/kg, route oral; settings: in vivo
Method in brief: (§2)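 Male ICR mice dosed orally in 1% DMSO/0.5% HPMC vehicle; plasma or brain drug levels used to derive Tmax, Cmax, AUC0-t, AUC0-inf and T1/2.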

[10] = AUC (0 to t) in ICR mouse at 10 mg/kg, po administered via gavage measured after 0.25 to 24 hrs by UPLC/MS analysis; format: ADME, organism-based; parameters: time 0.25-24 hr, dose 10 mg/kg, route oral; settings: in vivo
Method in brief: (§3)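 Male ICR mice were dosed orally in 1% DMSO/0.5% HPMC vehicle. Plasma (and brain, where stated) concentrations gave Tmax, Cmax, T1/2, AUC0-t and AUC0-inf.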

[11] = AUC (0 to infinity) in ICR mouse at 10 mg/kg, po administered via gavage measured after 0.25 to 24 hrs by UPLC/MS analysis; format: ADME, organism-based; parameters: dose 10 mg/kg, route oral, time infinity; settings: in vivo; method in brief: as §3
[12] = Half life in ICR mouse at 10 mg/kg, po administered via gavage measured after 0.25 to 24 hrs by UPLC/MS analysis; format: ADME, organism-based; settings: in vivo; method in brief: as §2
[13] = Metabolic stability in human liver microsomes at 1 uM preincubated for 5 mins followed by NADPH addition and measured after 5 to 30 mins by LC/MS/MS analysis; format: ADME, Microsome
Method in brief: (§4)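 Liver microsomes (0.5 mg/mL) preincubated 5 min at 37 °C with 1 μM compound in 0.1 M phosphate buffer pH 7.4 containing 1 mM EDTA and 5 mM MgCl2; started with 1 mM NADPH; sampled at 0, 5, 10 and 30 min; quenched with cold acetonitrile; parent remaining quantified by LC/MS/MS.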

[14] = Metabolic stability in mouse liver microsomes at 1 uM preincubated for 5 mins followed by NADPH addition and measured after 5 to 30 mins by LC/MS/MS analysis; format: ADME, Microsome; method in brief: as §4
[15] = target: CYP2C19 (Homo sapiens, UniProt P33261); experiment: Reversible inhibition of CYP2C19 in human liver microsomes at 10 uM using mephenytoin as substrate preincubated for 5 mins followed by NADPH generating system addition and measured after 20 mins relative to control; format: ADME; settings: probe mephenytoin
Method in brief: (§5)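 Human liver microsomes 0.2 mg/mL, 100 mM phosphate pH 7.4, 10 μM test compound, probe cocktail (10 μM midazolam, 100 μM testosterone, 10 μM dextromethorphan, 20 μM diclofenac, 100 μM phenacetin, 100 μM mephenytoin); organic solvent <1%; 5 min preincubation at 37 °C, started with NADPH-generating system, 20 min reaction; metabolite formation expressed relative to PBS control.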

[16] = target: CYP1A2 (Homo sapiens, UniProt P05177); experiment: Reversible inhibition of CYP1A2 in human liver microsomes at 10 uM using phenacetin as substrate preincubated for 5 mins followed by NADPH generating system addition and measured after 20 mins relative to control; format: ADME; settings: probe phenacetin; method in brief: as §5
[17] = target: CYP2C9 (Homo sapiens, UniProt P11712); experiment: Reversible inhibition of CYP2C9 in human liver microsomes at 10 uM using diclofenac as substrate preincubated for 5 mins followed by NADPH generating system addition and measured after 20 mins relative to control; format: ADME; settings: probe diclofenac; method in brief: as §5
[18] = Half life in mouse liver microsomes at 1 uM preincubated for 5 mins followed by NADPH addition and measured after 5 to 30 mins by LC/MS/MS analysis; format: ADME, Microsome; settings: mouse liver microsomes
[19] = Intrinsic clearance in mouse liver microsomes at 1 uM preincubated for 5 mins followed by NADPH addition and measured after 5 to 30 mins by LC/MS/MS analysis; format: ADME, Microsome; settings: read-out: CLH; method in brief: as §4
[20] = target: CYP3A4 (Homo sapiens, UniProt P08684); experiment: Reversible inhibition of CYP3A4 in human liver microsomes at 10 uM using midazolam or testosterone as substrate preincubated for 5 mins followed by NADPH addition and measured after 20 mins relative to control; format: ADME; settings: probe midazolam or testosterone; method in brief: as §5
[21] = Half life in human liver microsomes at 1 uM preincubated for 5 mins followed by NADPH addition and measured after 5 to 30 mins by LC/MS/MS analysis; format: ADME, Microsome
[22] = Intrinsic clearance in human liver microsomes at 1 uM preincubated for 5 mins followed by NADPH addition and measured after 5 to 30 mins by LC/MS/MS analysis; format: ADME, Microsome; settings: read-out: CLH; method in brief: as §4
[23] = target: CYP2D6 (Homo sapiens, UniProt P10635); experiment: Reversible inhibition of CYP2D6 in human liver microsomes at 10 uM using dextromethorphan as substrate preincubated for 5 mins followed by NADPH generating system addition and measured after 20 mins relative to control; format: ADME; settings: probe dextromethorphan; method in brief: as §5
[24] = target: Bromodomain-containing protein 2 (Homo sapiens) (UniProt P25440); experiment: Inhibition of BRD2 bromodomain 1 (unknown origin)
[25] = target: Bromodomain-containing protein 2 (Homo sapiens) (UniProt P25440); experiment: Inhibition of BRD2 bromodomain 2 (unknown origin)
Method in brief: (§6)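 Bromodomain binding panel (32 bromodomains) screened at 1 μM; primary binding read-out reported as percent of control, lower values meaning stronger binding.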

[26] = target: T2, Bromodomain-containing protein 4; experiment: Inhibition of BRD4 bromodomain 1 (unknown origin)
Method in brief: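 BRD4 BD1 (His6-tagged, E. coli BL21(DE3)-expressed, Ni-NTA purified) at 10 nM with 5 nM FITC-labelled (+)-JQ1 tracer; 50 mM HEPES pH 7.4, 150 mM NaCl, 0.5 mM CHAPS, DMSO 2‰ final; graded inhibitor; 4 h dark equilibration at room temperature; fluorescence anisotropy read (ex 485/em 530 nm). IC50 from two independent experiments in duplicate, mean ± SEM.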

[27] = target: Histone acetyltransferase p300 (Homo sapiens) (UniProt Q09472); experiment: Inhibition of EP300 (unknown origin) at 1 uM; method in brief: as §6
[28] = target: T2, Bromodomain-containing protein 4; experiment: Inhibition of BRD4 bromodomain 2 (unknown origin)

Cytochrome P450 2C9, sequence (P11712 whole entry): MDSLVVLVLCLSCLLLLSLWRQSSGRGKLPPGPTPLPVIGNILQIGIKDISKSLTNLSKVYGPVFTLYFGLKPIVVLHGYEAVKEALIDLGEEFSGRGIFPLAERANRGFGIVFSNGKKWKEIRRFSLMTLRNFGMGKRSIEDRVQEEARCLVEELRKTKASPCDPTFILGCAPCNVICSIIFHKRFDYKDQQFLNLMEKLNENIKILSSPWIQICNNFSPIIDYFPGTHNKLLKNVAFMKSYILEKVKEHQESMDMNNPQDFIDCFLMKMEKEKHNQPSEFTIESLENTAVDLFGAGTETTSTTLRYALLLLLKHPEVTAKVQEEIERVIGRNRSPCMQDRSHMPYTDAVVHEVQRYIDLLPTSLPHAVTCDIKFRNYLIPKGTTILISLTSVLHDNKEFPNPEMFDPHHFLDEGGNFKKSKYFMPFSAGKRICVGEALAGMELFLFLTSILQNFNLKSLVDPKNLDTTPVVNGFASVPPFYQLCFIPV
CYP2C9, sequence (P11712 whole entry): as above
Cytochrome P450 3A4, sequence (P08684 whole entry): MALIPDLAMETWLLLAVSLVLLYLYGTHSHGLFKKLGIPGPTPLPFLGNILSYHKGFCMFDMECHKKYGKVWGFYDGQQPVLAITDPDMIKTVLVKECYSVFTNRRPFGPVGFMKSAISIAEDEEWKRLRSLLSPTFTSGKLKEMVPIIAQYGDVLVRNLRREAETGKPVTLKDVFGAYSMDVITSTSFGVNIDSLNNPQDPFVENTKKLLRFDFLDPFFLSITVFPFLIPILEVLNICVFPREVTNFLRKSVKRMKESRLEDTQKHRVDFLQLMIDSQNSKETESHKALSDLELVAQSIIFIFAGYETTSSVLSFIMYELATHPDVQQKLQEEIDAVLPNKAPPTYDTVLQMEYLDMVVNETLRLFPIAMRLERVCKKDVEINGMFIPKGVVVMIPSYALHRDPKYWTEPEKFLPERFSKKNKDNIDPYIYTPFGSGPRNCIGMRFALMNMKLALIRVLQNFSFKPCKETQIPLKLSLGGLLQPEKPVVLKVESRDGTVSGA
Cytochrome P450 2C19, sequence (P33261 whole entry): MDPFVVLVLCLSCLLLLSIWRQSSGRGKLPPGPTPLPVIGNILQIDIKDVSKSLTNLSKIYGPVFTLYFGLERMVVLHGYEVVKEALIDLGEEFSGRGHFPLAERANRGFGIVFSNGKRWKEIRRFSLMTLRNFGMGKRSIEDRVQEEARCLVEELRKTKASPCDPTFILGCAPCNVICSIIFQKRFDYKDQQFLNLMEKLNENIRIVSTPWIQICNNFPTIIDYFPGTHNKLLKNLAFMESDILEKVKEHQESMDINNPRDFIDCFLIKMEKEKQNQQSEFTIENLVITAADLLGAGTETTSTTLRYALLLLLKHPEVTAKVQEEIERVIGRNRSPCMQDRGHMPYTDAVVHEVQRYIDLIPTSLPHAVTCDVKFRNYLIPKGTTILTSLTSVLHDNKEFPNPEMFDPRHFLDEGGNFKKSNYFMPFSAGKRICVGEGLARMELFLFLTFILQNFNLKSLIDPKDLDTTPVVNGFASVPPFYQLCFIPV
Cytochrome P450 2D6, sequence (P10635 whole entry): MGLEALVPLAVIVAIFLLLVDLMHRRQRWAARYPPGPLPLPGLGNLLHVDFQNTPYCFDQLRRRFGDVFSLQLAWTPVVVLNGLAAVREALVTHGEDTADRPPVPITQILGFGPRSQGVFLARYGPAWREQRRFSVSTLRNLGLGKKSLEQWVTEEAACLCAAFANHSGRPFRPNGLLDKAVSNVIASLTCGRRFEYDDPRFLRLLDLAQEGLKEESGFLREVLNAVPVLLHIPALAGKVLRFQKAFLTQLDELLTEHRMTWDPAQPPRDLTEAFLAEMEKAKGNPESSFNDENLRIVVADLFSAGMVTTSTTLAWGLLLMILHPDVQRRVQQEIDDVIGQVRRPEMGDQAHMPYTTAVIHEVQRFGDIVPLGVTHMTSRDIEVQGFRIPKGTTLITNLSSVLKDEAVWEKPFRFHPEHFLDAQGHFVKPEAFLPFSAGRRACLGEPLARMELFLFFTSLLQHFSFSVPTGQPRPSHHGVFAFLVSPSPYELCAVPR
Bromodomain-containing protein 2 (Homo sapiens), sequence (P25440 whole entry, looked up): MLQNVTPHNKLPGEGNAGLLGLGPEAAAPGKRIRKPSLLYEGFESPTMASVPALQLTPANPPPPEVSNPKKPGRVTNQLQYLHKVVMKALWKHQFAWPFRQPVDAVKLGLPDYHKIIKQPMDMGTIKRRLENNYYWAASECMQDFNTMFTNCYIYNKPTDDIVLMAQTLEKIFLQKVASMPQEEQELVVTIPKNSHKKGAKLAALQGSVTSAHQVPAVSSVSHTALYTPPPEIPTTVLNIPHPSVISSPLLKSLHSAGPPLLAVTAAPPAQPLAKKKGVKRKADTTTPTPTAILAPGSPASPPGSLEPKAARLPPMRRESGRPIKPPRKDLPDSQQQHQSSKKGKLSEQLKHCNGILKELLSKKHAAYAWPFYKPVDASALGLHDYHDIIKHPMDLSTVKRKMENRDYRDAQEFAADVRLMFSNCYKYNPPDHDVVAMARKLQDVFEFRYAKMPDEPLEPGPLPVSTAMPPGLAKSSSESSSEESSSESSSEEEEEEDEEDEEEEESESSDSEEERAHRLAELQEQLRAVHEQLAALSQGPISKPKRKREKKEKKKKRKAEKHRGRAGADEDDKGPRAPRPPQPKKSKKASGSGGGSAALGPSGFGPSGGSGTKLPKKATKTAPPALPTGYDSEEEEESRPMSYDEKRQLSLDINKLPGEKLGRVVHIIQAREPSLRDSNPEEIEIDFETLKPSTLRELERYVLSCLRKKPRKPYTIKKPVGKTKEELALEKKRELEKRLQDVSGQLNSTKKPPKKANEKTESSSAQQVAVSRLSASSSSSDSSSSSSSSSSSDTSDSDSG
CYP3A4, sequence (P08684 whole entry): as the sequence (P08684 whole entry) above
CYP2C19, sequence (P33261 whole entry): as the sequence (P33261 whole entry) above
CYP2D6, sequence (P10635 whole entry): as the sequence (P10635 whole entry) above

Structure (SMILES)	Tmax [1]	TDI [2]	TDI [3]	TDI [4]	TDI [5]	TDI [6]	IC50 [7]	IC50 [8]	Cmax [9]	AUC(0-t) [10]	AUC(0-inf) [11]	half-life [12]	Stability [13]	Stability [14]	inhibition at 20 min, 10 µM [15]	inhibition at 20 min, 10 µM [17]	half-life at 1 µM [18]	microsomal CLint at 1 µM [19]	inhibition at 20 min, 10 µM [20]	half-life at 1 µM [21]	further results
Cc1ccc(-n2cnnc2-c2ccc3c(c2)N(C2CC2)C(C)C(=O)N3C)cc1 (centres undefined)	18 min	Not Active	Not Active	Not Active	Not Active	Not Active	8.6 nM	6.7 nM	163 ng/mL	161 ng·h/mL	164 ng·h/mL	90 min	Stable	Stable	–	–	–	–	–	–	–
Cc1ccc(-n2nc(C(=O)N3CCN(C)CC3)nc2-c2ccc3c(c2)N(C2CC2)C(C)C(=O)N3C)cc1 (centres undefined)	18 min	Not Active	41 ×10⁻⁴ /min	19 ×10⁻⁴ /min	14 ×10⁻⁴ /min	19 ×10⁻⁴ /min	9.4 nM	8 nM	1230 ng/mL	2740 ng·h/mL	2760 ng·h/mL	102 min	–	–	17%	6%	107 min	13 µL/min/mg	12%	62 min	inhibition at 20 min, 10 µM [16]: 2%; microsomal CLint at 1 µM [22]: 22 µL/min/mg
Cc1ccc(-n2nc(C(=O)N3CCN(C)CC3)nc2-c2ccc3c(c2)N(C2CCCC2)[C@H](C)C(=O)N3C)cc1	18 min	141 ×10⁻⁴ /min	51 ×10⁻⁴ /min	74 ×10⁻⁴ /min	Not Active	55 ×10⁻⁴ /min	5.4 nM	26.1 nM	42900 ng/mL	58100 ng·h/mL	58100 ng·h/mL	36 min	–	–	19%	30%	41 min	34 µL/min/mg	31%	23 min	inhibition at 20 min, 10 µM [23]: 3%; microsomal CLint at 1 µM [22]: 61 µL/min/mg; inhibition activity call (active/inactive) [24]: Active; inhibition [25]: Active; inhibition [26]: Active; inhibition [27]: inactive; inhibition [28]: Active
Cc1ccc(-n2c(C)nnc2-c2ccc3c(c2)N(C2CCCC2)[C@H](C)C(=O)N3C)cc1	–	Not Active	Not Active	Not Active	Not Active	Not Active	5.2 nM	3.9 nM	–	–	–	–	Stable	Stable	–	> 50%	–	–	–	–	inhibition activity call (active/inactive) [24]: Active; inhibition [25]: Active; inhibition [26]: Active; inhibition [27]: inactive; inhibition [28]: Active
